ChEMBL document CHEMBL5321249, “Appraisal of Fungus-Derived Xanthoquinodins as Broad-Spectrum Anti-Infectives Targeting Phylogenetically Diverse Human Pathogens” (J Nat Prod, 2023)

Assays:
[1] = Cytotoxicity against human HepG2 cells incubated for 48 hrs by MTS based assay; type: toxicity, cell-based
Plasmodium falciparum = assay: Antimalarial activity against asynchronous Plasmodium falciparum Dd2 infected in human A+ erythrocytes incubated for 72 hrs by SYBR Green I dye based assay; type: functional, organism-based; conditions: Dd2, Erythrocyte
Cryptosporidium parvum = assay: Antiparasitic activity against Nanoluciferase-tagged Cryptosporidium parvum infected in human HCT-8 cells assessed as inhibition of parasite growth incubated for 48 hrs by NanoGlo luciferase reagent based assay; type: functional, organism-based; conditions: HCT-8, 48 h
Summary of the method: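 HCT-8 cells grown 48 h to 50–75% confluence; calf-propagated oocysts activated 15 min in 10% bleach at room temperature, DPBS-washed, 5 × 10^3 per well in RPMI-1640 with 10% heat-inactivated FBS and penicillin-streptomycin plus graded compound, 48 h at 37 °C, 5% CO2. Lysed monolayers read with Nano-Glo; growth relative to infected untreated wells, no-parasite background; variable-slope sigmoidal EC50.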

Mycoplasma genitalium = assay: Antibacterial activity against Mycoplasma genitalium G37 assessed as bacterial growth inhibition incubated for 6 to 7 days by microbroth dilution assay; type: functional, organism-based; conditions: Mycoplasmoides genitalium
Summary of the method: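 M. genitalium G37 from frozen stock grown 2 days in SP-4 broth at 37 °C, 5% CO2, to log phase; 0.45 μm-filtered, diluted 1:200 in SP-4 with 7.5% FBS, ~10^4 CFU per well with 2-fold serial compound dilutions in triplicate.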

Trichomonas vaginalis = assay: Antiparasitic activity against Trichomonas vaginalis Donne PRA-98 incubated for 17 hrs by glutaraldehyde/propidium iodide/acridine orange staining based high-content imaging analysis; type: functional, organism-based; conditions: Donne PRA-98, 17 h
[2] = Selectivity index, ratio of EC50 for cytotoxicity against human HepG2 cells to EC50 for antimalarial activity against asynchronous Plasmodium falciparum Dd2 infected in human A+ erythrocytes; type: toxicity, cell-based; conditions: read-out: Ratio EC50
Summary of the method: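 SI is HepG2 EC50 over P. falciparum Dd2 EC50. Asynchronous-stage parasites were assayed by SYBR Green I fluorescence with chloroquine-treated and untreated controls, and EC50 came from dose–response fits. HepG2 cytotoxicity used an MTS absorbance assay in triplicate up to 25 μM, with a 5% Triton X-100 zero-viability control and a no-treatment control.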

[3] = Selectivity index, ratio of EC50 for cytotoxicity against human HepG2 cells to EC50 for antiparasitic activity against Nanoluciferase-tagged Cryptosporidium parvum infected in human HCT-8 cells assessed as inhibition of parasite growth; type: toxicity, cell-based; conditions: read-out: Ratio EC50
Summary of the method: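 For the parasite, 5 × 10^3 bleach-activated Nanoluciferase-tagged oocysts per well infected HCT-8 monolayers at 50–75% confluence in RPMI-1640 with 10% FBS. They were incubated 48 h at 37 °C, 5% CO2, then lysed for luminescence. Growth was expressed as percent of infected untreated wells and fitted by variable-slope sigmoidal dose–response.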

[4] = Selectivity index, ratio of EC50 for cytotoxicity against human HepG2 cells to EC50 for antibacterial activity against Mycoplasma genitalium G37; type: cell-based; conditions: read-out: Ratio EC50
Summary of the method: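 SI is HepG2 EC50 over M. genitalium G37 EC50. G37 (~10^4 CFU/well) was grown in SP-4 broth with 7.5% FBS against 2-fold serial dilutions in triplicate for 6–7 days at 37 °C, 5% CO2. Genomes were quantified by 16S rRNA qPCR against untreated wells. HepG2 cytotoxicity used an MTS assay in triplicate, maximum 25 μM, with Triton X-100-lysed and untreated controls.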

[5] = Selectivity index, ratio of EC50 for cytotoxicity against human HepG2 cells to EC50 for antiparasitic activity against Trichomonas vaginalis Donne PRA-98; type: toxicity, cell-based; conditions: read-out: Ratio EC50
Summary of the method: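 Trichomonads (4 × 10^4 per well) under microaerophilic conditions were treated with compound at no more than 0.5% DMSO for 17 h. Cells were then fixed with glutaraldehyde, propidium iodide and acridine orange, shaken, incubated 3 h at 37 °C, and counted by high-content imaging.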

| EC50 (Plasmodium falciparum) [µM] | EC50 (Trichomonas vaginalis) [µM] | SMILES | EC50 at 48 h [1] [µM] | EC50 (Cryptosporidium parvum) [µM] | EC50 (Mycoplasma genitalium) [µM] | selectivity ratio [2] | selectivity ratio [3] | selectivity ratio [4] | selectivity ratio [5] |
| --- | --- | --- | --- | --- | --- | --- | --- | --- | --- |
| > 5 | > 10 | COC(=O)[C@]1([C@@H]2CCC(=O)O2)CC(=O)c2c(O)cc(C)cc2O1 | > 25 | > 40 | > 10 | – | – | – | – |
| 1.65 | > 10 | Cc1cc(O)c2c(c1)[C@@H]([C@H]1c3cc(C)cc(O)c3C(=O)c3c(O)cc(O)cc31)c1cc(O)cc(O)c1C2=O | 13.8 | > 7.2 | > 10 | 8.6 | – | – | – |
| > 5 | > 10 | COC(=O)[C@]1([C@@H](O)CCC(=O)O)CC(=O)c2c(cc3c(c2O)[C@@H]2C=C[C@@]4(C3)C(=O)c3cc(C)cc(O)c3C(O)=C4C2=O)O1 | > 25 | > 10 | > 10 | – | – | – | – |
| 1.12 | > 10 | Cc1cc(O)c2c(c1)[C@@H]([C@@H]1c3cc(C)cc(O)c3C(=O)c3c(O)cc(O)cc31)c1cc(O)cc(O)c1C2=O (relative stereo) | 10.2 | > 2.4 | > 10 | 9.1 | – | – | – |
| – | 3.5 | Cc1ncc([N+](=O)[O-])n1CCO [METRONIDAZOLE] | – | – | – | – | – | – | – |
| – | – | CCOc1ccc2cc(-c3nn(CC4CCN(C)CC4)c4ncnc(N)c34)ccc2c1 | – | 1.1 | – | – | – | – | – |
| > 5 | > 10 | COC(=O)[C@]1([C@@H](O)CCC(=O)O)CC(=O)c2c(cc3c(c2O)[C@@H]2C=C[C@@]4(C3)C(=O)c3cc(C)cc(O)c3C(=O)[C@]4(O)C2=O)O1 | > 25 | > 10 | > 10 | – | – | – | – |
| > 5 | > 10 | COC(=O)[C@]1([C@@H]2CCC(=O)O2)CC(=O)c2c(cc3c(c2O)[C@@H]2C=C[C@@]4(C3)C(=O)c3cc(C)cc(O)c3C(O)=C4C2=O)O1 [XANTHOQUINODIN A3] | > 25 | – | – | – | – | – | – |
| > 5 | > 10 | COC(=O)[C@@]12Oc3cc4c(c(O)c3C(=O)[C@]1(O)C(=O)CC[C@@H]2O)[C@@H]1C=C[C@@]2(C4)C(=O)c3cc(C)cc(O)c3C(=O)[C@]2(O)C1=O | > 25 | > 10 | > 10 | – | – | – | – |
| > 5 | > 10 | COC(=O)[C@@]12Oc3cc4c(c(O)c3C(=O)C1=C(O)CC[C@@H]2O)[C@@H]1C=C[C@@]2(C4)C(=O)c3cc(C)cc(O)c3C(=O)[C@]2(O)C1=O | > 25 | > 10 | > 10 | – | – | – | – |
| – | – | CC[C@H]1OC(=O)[C@H](C)[C@@H](O[C@H]2C[C@@](C)(OC)[C@@H](O)[C@H](C)O2)[C@H](C)[C@@H](O[C@@H]2O[C@H](C)C[C@H](N(C)C)[C@H]2O)[C@](C)(O)C[C@@H](C)CN(C)[C@H](C)[C@@H](O)[C@]1(C)O [AZITHROMYCIN] | – | – | 0.0005 | – | – | – | – |

| SMILES | EC50 (Plasmodium falciparum) [µM] | EC50 (Trichomonas vaginalis) [µM] | EC50 at 48 h [1] [µM] | EC50 (Cryptosporidium parvum) [µM] | EC50 (Mycoplasma genitalium) [µM] | selectivity ratio [2] | selectivity ratio [3] | selectivity ratio [4] | selectivity ratio [5] |
| --- | --- | --- | --- | --- | --- | --- | --- | --- | --- |
| COC(=O)[C@]1([C@@H]2CCC(=O)O2)CC(=O)c2c(cc3c(c2O)[C@@H]2C=C[C@@]4(C3)C(=O)c3cc(C)cc(O)c3C(=O)[C@]4(O)C2=O)O1 | > 5 | > 10 | > 25 | > 6 | > 10 | – | – | – | – |
| COC(=O)[C@@]12Oc3cc4c(c(O)c3C(=O)C1=C(O)CC[C@@H]2O)[C@@H]1C=C[C@@]2(C4)C(=O)c3cc(C)cc(O)c3C(O)=C2C1=O [XANTHOQUINODIN A1] | 0.29 | 3.9 | > 25 | 5.2 | 0.13 | > 86 | > 4.8 | > 62.5 | > 6.4 |
| COC(=O)[C@]12Oc3c(c(O)cc4c3[C@@H]3C=C[C@@]5(C4)C(=O)c4cc(C)cc(O)c4C(=O)[C@]5(O)C3=O)C(=O)C1=C(O)CC[C@@H]2O | > 5 | > 10 | > 25 | > 10 | > 10 | – | – | – | – |
| COC(=O)[C@]12Oc3cc4c(c(O)c3C(=O)C1=C(O)CC[C@@H]2O)[C@@H]1C=C[C@@]2(C4)C(=O)c3cc(C)cc(O)c3C(O)=C2C1=O [XANTHOQUINODIN A2] | 0.5 | 6.8 | > 25 | 3.5 | 0.12 | > 50 | > 7.1 | > 125 | > 3.7 |
